From ChEMBL document CHEMBL1149152, “Selective, orally active gamma-aminobutyric acidA alpha5 receptor inverse agonists as cognition enhancers” (J Med Chem, 2004)

Assays:
[1] = target: GABA-A receptor; alpha-3/beta-3/gamma-2 (Homo sapiens) (UniProt P18507+P28472+P34903); assay: Percentage modulation of submaximal (EC20) response to GABA in Xenopus oocytes expressing human GABA-A alpha-3-beta-3-gamma-2 subunits; type: cell-based; conditions: Oocyte; also: test concentration or dose not given here
Outline: (§1)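 Two-electrode voltage clamp on Xenopus laevis oocytes transiently expressing human GABA-A receptor subtypes. Modulation of the submaximal GABA (EC20) ion current is expressed as a percentage. Values are the arithmetic mean ± SEM from at least three independent cells.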

[2] = target: GABA-A receptor; alpha-2/beta-3/gamma-2 (Homo sapiens) (UniProt P18507+P28472+P47869); assay: Percentage modulation of submaximal (EC20) response to GABA in Xenopus oocytes expressing human GABA-A alpha-2-beta-3-gamma-2 subunits; type: cell-based; conditions: Oocyte; outline: as §1; also: test concentration or dose not given here
[3] = target: GABA-A receptor; alpha-1/beta-3/gamma-2 (Homo sapiens) (UniProt P14867+P18507+P28472); assay: Percentage modulation of submaximal (EC20) response to GABA in Xenopus oocytes expressing human GABA-A alpha-1-beta-3-gamma-2 subunits; type: cell-based; conditions: Oocyte; outline: as §1; also: test concentration or dose not given here
[4] = target: T1, GABA-A receptor; alpha-5/beta-3/gamma-2 (Homo sapiens, UniProt P18507+P28472+P31644); assay: Displacement of [3H]-Ro- 15-1788 from human GABA-A alpha-5-beta-3-gamma-2 receptor subunits expressed in Xenopus oocytes; type: cell-based, Oocyte
T1 sequence (P18507 whole entry): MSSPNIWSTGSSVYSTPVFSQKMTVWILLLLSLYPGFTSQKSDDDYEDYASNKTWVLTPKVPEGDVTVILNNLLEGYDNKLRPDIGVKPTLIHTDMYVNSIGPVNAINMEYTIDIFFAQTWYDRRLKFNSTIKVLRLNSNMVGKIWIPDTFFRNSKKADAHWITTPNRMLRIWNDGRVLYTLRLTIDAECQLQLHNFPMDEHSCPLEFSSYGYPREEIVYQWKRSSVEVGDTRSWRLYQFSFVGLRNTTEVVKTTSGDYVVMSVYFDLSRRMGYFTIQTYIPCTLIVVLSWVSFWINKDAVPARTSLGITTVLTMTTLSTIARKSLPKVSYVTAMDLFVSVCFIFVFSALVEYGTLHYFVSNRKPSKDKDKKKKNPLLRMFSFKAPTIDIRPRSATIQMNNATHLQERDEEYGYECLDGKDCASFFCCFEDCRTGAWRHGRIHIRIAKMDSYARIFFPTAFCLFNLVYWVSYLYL
T1 sequence (P28472 whole entry): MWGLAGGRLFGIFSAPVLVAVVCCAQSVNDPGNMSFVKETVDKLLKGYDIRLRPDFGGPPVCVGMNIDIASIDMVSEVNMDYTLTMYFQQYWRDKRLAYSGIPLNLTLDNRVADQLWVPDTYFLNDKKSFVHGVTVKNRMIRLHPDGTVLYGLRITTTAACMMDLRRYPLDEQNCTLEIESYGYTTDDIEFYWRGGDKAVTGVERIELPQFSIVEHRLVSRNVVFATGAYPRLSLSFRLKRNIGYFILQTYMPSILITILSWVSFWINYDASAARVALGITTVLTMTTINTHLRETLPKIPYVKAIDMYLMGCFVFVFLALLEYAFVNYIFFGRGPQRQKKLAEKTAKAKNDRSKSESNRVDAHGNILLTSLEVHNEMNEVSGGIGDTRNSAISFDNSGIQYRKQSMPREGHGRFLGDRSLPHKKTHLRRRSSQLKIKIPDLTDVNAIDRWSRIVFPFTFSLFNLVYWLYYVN
T1 sequence (P31644 whole entry): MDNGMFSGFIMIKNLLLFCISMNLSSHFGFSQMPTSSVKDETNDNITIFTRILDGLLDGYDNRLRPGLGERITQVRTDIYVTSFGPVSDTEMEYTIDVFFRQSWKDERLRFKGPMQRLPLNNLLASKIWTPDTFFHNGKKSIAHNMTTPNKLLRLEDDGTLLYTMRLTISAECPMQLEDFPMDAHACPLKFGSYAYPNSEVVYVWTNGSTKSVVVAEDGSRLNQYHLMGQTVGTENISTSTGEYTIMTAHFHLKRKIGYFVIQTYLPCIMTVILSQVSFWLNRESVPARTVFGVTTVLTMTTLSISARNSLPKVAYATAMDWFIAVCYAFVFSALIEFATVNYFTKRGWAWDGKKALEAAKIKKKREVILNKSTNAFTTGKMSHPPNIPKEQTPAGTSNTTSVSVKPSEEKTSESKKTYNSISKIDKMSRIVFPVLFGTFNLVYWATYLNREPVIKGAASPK
Outline: (§2)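 Radioligand displacement of [3H]Ro 15-1788 from recombinant human GABA-A receptor subtypes. Ki values are the mean of at least two independent determinations, with SEM given where at least three were performed.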

[5] = target: T2, GABA-A receptor; alpha-2/beta-3/gamma-2 (Homo sapiens, UniProt P18507+P28472+P47869); assay: Displacement of [3H]-Ro- 15-1788 from human GABA-A alpha-2-beta-3-gamma-2 receptor subunits expressed in Xenopus oocytes; type: cell-based, Oocyte; outline: as §2
T2 sequence (P18507 whole entry): T1 sequence (P18507 whole entry)
T2 sequence (P28472 whole entry): T1 sequence (P28472 whole entry)
T2 sequence (P47869 whole entry): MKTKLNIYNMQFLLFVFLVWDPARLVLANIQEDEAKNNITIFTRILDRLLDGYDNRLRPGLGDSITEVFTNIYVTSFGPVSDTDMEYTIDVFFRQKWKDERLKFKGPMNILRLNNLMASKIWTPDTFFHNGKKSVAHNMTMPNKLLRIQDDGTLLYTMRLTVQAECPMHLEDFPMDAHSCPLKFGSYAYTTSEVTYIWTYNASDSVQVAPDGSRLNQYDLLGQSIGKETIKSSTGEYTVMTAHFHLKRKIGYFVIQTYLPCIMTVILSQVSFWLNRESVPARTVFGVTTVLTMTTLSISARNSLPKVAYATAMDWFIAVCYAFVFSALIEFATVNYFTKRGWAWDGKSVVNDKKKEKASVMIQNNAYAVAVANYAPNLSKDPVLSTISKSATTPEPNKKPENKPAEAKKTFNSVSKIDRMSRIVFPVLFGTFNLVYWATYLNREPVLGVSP

[6] = target: T3, GABA-A receptor; alpha-3/beta-3/gamma-2 (Homo sapiens, UniProt P18507+P28472+P34903); assay: Displacement of [3H]-Ro- 15-1788 from human GABA-A alpha-3-beta-3-gamma-2 receptor subunits expressed in Xenopus oocytes; type: cell-based, Oocyte; outline: as §2
T3 sequence (P18507 whole entry): T1 sequence (P18507 whole entry)
T3 sequence (P28472 whole entry): T1 sequence (P28472 whole entry)
T3 sequence (P34903 whole entry): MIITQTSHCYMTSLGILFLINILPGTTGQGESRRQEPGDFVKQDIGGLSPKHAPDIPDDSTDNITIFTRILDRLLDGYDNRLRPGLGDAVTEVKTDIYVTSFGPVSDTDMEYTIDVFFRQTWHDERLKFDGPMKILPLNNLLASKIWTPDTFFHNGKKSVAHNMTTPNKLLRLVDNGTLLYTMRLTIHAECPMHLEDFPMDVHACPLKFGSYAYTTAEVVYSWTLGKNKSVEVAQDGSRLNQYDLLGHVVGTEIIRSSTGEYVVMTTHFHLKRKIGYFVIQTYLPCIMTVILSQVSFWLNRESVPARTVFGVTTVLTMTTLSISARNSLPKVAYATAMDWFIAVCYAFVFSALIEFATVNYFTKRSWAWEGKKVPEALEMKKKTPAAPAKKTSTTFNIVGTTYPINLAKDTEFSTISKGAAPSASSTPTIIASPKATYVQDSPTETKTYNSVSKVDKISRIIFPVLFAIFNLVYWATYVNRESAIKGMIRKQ

[7] = target: GABA-A receptor; alpha-5/beta-3/gamma-2 (Homo sapiens) (UniProt P18507+P28472+P31644); assay: Percentage modulation of submaximal (EC20) response to GABA in Xenopus oocytes expressing human GABA-A alpha-5-beta-3-gamma-2 subunits; type: cell-based; conditions: Oocyte; outline: as §1; also: test concentration or dose not given here
[8] = target: T4, GABA-A receptor; alpha-1/beta-3/gamma-2 (Homo sapiens, UniProt P14867+P18507+P28472); assay: Displacement of [3H]-Ro- 15-1788 from human GABA-A alpha-1-beta-3-gamma-2 receptor subunits expressed in Xenopus oocytes; type: cell-based, Oocyte
T4 sequence (P14867 whole entry): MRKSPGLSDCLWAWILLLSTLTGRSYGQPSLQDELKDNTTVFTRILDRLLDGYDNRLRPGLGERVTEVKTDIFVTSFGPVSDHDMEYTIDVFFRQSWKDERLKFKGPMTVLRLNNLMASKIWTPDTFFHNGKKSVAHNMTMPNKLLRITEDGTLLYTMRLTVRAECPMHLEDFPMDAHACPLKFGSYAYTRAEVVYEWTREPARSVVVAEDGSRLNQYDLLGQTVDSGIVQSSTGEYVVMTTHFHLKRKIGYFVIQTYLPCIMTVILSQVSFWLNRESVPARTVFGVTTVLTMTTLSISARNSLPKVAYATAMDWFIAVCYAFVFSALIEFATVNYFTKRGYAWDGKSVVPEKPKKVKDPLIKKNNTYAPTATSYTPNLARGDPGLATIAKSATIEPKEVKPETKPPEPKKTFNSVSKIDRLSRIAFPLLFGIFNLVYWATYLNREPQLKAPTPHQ
T4 sequence (P18507 whole entry): T1 sequence (P18507 whole entry)
T4 sequence (P28472 whole entry): T1 sequence (P28472 whole entry)
Outline: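 Radioligand binding to recombinant human GABA-A receptor subtypes, measuring displacement of [3H]Ro 15-1788. Ki values are the mean of at least two independent determinations, with SEM given where at least three were performed.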

CNC1=Nc2ccc(Cl)cc2C(c2ccccc2)=[N+]([O-])C1
Efficacy [1]: 173% | Efficacy [2]: 101% | Efficacy [3]: 165%

Cc1cccc(COc2nn3c(-c4cc(C)on4)nnc3c3c2C2CCC3CC2)n1
Efficacy [1]: -1% | Efficacy [2]: 15% | Ki [4]: 4.6 nM | Ki [5]: 86 nM | Ki [6]: 41 nM | Efficacy [7]: -29% | Ki [8]: 280 nM

CCc1c(C(=O)OC)ncc2[nH]c3cc(OC)c(OC)cc3c12
Efficacy [1]: -52% | Efficacy [2]: -34% | Ki [4]: 2.3 nM | Ki [5]: 11 nM | Ki [6]: 10 nM | Efficacy [7]: -52% | Efficacy [3]: -36% | Ki [8]: 16 nM

Cc1cc(-c2nnc3c4ccccc4c(OCc4ccccn4)nn23)no1
Efficacy [1]: -4% | Ki [4]: 0.62 nM | Ki [5]: 1.5 nM | Ki [6]: 0.96 nM | Efficacy [7]: -46% | Efficacy [3]: -2% | Ki [8]: 0.93 nM

Cc1cccc(COc2nn3c(-c4nc(C)no4)nnc3c3c2C2CCC3CC2)n1
Efficacy [1]: -21% | Efficacy [2]: -10% | Ki [4]: 1.1 nM | Ki [5]: 17 nM | Ki [6]: 7.6 nM | Efficacy [7]: -35% | Efficacy [3]: -15% | Ki [8]: 74 nM

Cc1cc(-c2nnc3c4ccccc4c(OCc4cnn(C)n4)nn23)no1
Efficacy [1]: -3% | Efficacy [2]: 9% | Ki [4]: 0.87 nM | Ki [5]: 0.64 nM | Ki [6]: 0.8 nM | Efficacy [7]: -35% | Efficacy [3]: -5% | Ki [8]: 1.3 nM

Cc1cc(-c2nnc3c4ccccc4c(OCc4cn(C)nn4)nn23)no1
Efficacy [1]: 4% | Efficacy [2]: 12% | Ki [4]: 0.66 nM | Ki [5]: 0.58 nM | Ki [6]: 0.61 nM | Efficacy [7]: -29% | Efficacy [3]: -4% | Ki [8]: 0.88 nM

Cc1cccc(COc2nn3c(-c4ccsc4)nnc3c3c2C2CCC3CC2)n1
Efficacy [1]: 38% | Efficacy [2]: 9% | Ki [4]: 3.7 nM | Ki [5]: 110 nM | Ki [6]: 48 nM | Efficacy [3]: 17% | Ki [8]: 270 nM

Cc1cccc(COc2nn3c(-c4ccoc4)nnc3c3c2C2CCC3CC2)n1
Efficacy [1]: -4% | Efficacy [2]: -6% | Ki [4]: 3.1 nM | Ki [5]: 63 nM | Ki [6]: 40 nM | Efficacy [7]: -24% | Ki [8]: 250 nM

Cc1cc(-c2nnc3c4ccccc4c(OCc4cnnn4C)nn23)no1
Efficacy [1]: -6% | Efficacy [2]: -25% | Ki [4]: 2 nM | Ki [5]: 2.8 nM | Ki [6]: 5.2 nM | Efficacy [7]: -33% | Efficacy [3]: -8% | Ki [8]: 4.2 nM

Cc1cccc(COc2nn3c(-c4ccccc4)nnc3c3c2C2CCC3CC2)n1
Ki [4]: 2.9 nM | Ki [5]: 46 nM | Ki [6]: 25 nM | Efficacy [7]: 15% | Ki [8]: 170 nM

Cc1cccc(COc2nn3c(-c4cc(C)on4)nnc3c3ccccc23)n1
Ki [4]: 0.79 nM | Ki [5]: 1.6 nM | Ki [6]: 1.3 nM | Efficacy [7]: -15% | Ki [8]: 0.88 nM
